Results from ChEMBL document CHEMBL4665801, “Pyrazole-Based Lactate Dehydrogenase Inhibitors with Optimized Cell Activity and Pharmacokinetic Properties” (J Med Chem, 2020).
Calls of active or inactive are those of the source. Unless noted, the calls are words filed in the database; no cut-off is given here.

Tests used:
[1] = target: T1, L-lactate dehydrogenase A chain (Homo sapiens, UniProt P00338); experiment: Inhibition of LDHA in human A673 cells assessed as decrease in extracellular acidification rate at 0.5 to 5 uM preincubated for 1 hr followed by glucose/oligomycin/2-DG addition at 48 mins by seahorse XF GST based assay; format: cell-based; settings: dose microM 0.5-5, time 108.0 min
Outline: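 A673 cells in DMEM with 10% FBS were plated 24 h ahead, then switched to Seahorse basic DMEM with 2 mM glutamine, pH 7.4, and held 1 h at 37 °C without CO2. ECAR was recorded after inhibitor injection at increasing concentrations. At 48 min, glucose (10 mM final), oligomycin (1 μg/mL final) and 2-DG (50 mM final) were injected in sequence.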

[2] = Half life in rat liver cytoplasm; format: ADME, subcellular
[3] = AUClast in CD-1 mouse at 10 mg/kg, iv and measured up to 24 hrs by LC/MS-MS analysis; format: ADME, organism-based; design: route intravenous, dose 10 mg/kg, time <=24; settings: in vivo
Outline: (§1)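 Male CD1 mice, about 6–8 weeks old and 20–30 g, received 10 mg/kg IV in 0.1 M NaOH in PBS adjusted to pH 7–8.5, made fresh on the day of dosing. Three mice per cohort. Blood was taken from the dorsal metatarsal vein at 5, 15, 30 min and 1, 2, 4, 8, 12, 24 h into heparin tubes. Plasma was spun at 4 °C, stored at –75 °C and analysed by LC–MS/MS. For IV dosing Cmax = C0.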

[4] = Half life in mouse liver cytoplasm; format: ADME, subcellular
[5] = Metabolic stability in dog hepatocytes; format: ADME, cell-based, Canis lupus familiaris, Hepatocyte
[6] = system: Cytochrome P450; experiment: Induction of CYP450 (unknown origin) at 10 uM; format: ADME, protein assay; settings: human
[7] = Genotoxicity in Salmonella typhimurium by Ames test; format: toxicity; settings: salmonella enterica subsp. enterica serovar typhimurium
[8] = Protein binding in mouse plasma assessed as free fraction; format: ADME, cell-free
[9] = target: L-lactate dehydrogenase B chain (Homo sapiens) (UniProt P07195); experiment: Inhibition of recombinant human LDHB using sodium pyruvate as substrate preincubated for 5 mins followed by diaphorase/resazurin addition and measured after 20 mins by fluorescence based assay
Chain of L-lactate dehydrogenase B chain (Homo sapiens) (P07195 2-334 limits assumed): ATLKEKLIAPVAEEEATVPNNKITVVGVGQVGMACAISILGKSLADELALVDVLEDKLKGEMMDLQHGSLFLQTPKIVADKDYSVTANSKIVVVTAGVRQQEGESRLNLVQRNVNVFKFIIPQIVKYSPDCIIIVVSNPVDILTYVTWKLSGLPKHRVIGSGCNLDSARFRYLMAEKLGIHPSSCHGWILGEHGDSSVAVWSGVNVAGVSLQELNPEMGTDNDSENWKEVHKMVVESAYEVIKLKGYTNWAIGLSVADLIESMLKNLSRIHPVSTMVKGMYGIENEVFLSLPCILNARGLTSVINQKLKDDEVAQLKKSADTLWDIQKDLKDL

[10] = Cmax in CD-1 mouse at 10 mg/kg, iv and measured up to 24 hrs by LC/MS-MS analysis; format: ADME, organism-based; design: route intravenous, dose 10 mg/kg, time <=24; settings: in vivo; outline: as §1
[11] = target: T1, L-lactate dehydrogenase A chain; experiment: Binding affinity to human His-tagged LDHA by SPR analysis
Outline: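 SPR on a Mass-1 instrument gave K_D and k_off. Residence time τ was calculated as 1/k_off (s⁻¹).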

[12] = Volume of distribution at steady state in CD-1 mouse at 10 mg/kg, iv and measured up to 24 hrs by LC/MS-MS analysis; format: ADME, organism-based; settings: in vivo; outline: as §1
[13] = species: Sus scrofa; experiment: Inhibition of porcine heart MDH using malic acid as substrate preincubated for 10 mins followed by substrate addition and measured after 5 mins by resazurin based fluorescence based assay; settings: time 15.0 min
[14] = Half life in mouse plasma; format: ADME, cell-free
Outline: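 Stability in mouse plasma was followed at five time points, with T1/2 derived from parent remaining.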

[15] = Kinetic aqueous solubility of the compound in pH 7.4 PBS buffer at 150 uM measured after 6 hrs by shake flask method; format: physicochemical; settings: read-out: Kinetic_solubility
Outline: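 μSOL kinetic solubility. 10 mM DMSO stocks were diluted with 1-propanol cosolvent to 150 μM final in aqueous pH 7.4 and equilibrated 6 h at room temperature. After filtration, filtrate concentration was read by UV absorbance against a 17 μM reference.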

[16] = system: A673; experiment: Cytotoxicity against human A673 cells assessed as reduction in cell viability after 48 hrs by CellTiter-Glo assay; format: functional, cell-based; settings: A673, 48 h
[17] = target: Voltage-gated inwardly rectifying potassium channel KCNH2 (Homo sapiens, UniProt Q12809); experiment: Inhibition of human ERG by patch clamp method; settings: dose >10 µM
Chain of Voltage-gated inwardly rectifying potassium channel KCNH2 (Q12809 whole entry): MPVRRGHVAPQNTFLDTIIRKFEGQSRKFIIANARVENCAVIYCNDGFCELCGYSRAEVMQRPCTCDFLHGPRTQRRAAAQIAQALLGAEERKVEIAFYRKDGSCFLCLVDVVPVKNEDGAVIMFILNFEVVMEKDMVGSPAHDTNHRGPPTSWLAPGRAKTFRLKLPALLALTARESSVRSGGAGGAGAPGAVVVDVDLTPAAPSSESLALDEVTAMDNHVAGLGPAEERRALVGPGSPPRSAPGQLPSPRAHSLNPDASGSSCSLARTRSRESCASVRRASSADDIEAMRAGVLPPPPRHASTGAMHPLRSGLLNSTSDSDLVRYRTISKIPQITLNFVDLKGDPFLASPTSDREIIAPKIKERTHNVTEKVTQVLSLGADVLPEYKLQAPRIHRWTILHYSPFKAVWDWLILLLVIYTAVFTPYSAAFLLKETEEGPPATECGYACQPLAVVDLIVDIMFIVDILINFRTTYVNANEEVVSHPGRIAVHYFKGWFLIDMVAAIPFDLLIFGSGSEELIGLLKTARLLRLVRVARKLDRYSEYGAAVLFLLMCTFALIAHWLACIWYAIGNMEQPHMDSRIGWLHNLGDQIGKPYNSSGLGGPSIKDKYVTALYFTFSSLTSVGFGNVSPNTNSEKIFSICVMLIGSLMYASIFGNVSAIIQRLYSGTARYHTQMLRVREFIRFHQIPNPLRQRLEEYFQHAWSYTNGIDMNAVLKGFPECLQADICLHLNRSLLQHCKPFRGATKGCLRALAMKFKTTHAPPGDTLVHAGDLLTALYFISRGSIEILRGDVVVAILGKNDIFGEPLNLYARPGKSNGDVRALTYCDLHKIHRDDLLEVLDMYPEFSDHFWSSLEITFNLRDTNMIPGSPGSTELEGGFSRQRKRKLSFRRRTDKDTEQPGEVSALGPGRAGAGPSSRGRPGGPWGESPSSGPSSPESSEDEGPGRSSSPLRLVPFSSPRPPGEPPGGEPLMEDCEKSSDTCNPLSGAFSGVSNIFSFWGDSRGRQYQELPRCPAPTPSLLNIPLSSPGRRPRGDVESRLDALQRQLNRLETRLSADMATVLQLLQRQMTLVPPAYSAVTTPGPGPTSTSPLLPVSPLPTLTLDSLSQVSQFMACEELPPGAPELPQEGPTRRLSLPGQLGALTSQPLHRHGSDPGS

[18] = Permeability of compound at pH 7.4 […] incubated for 1 hr by PAMPA-BBB assay; format: ADME; settings: pH 7.4, 1 h
Outline: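 Double-sink PAMPA with 10% porcine brain lipid extract in phospholipid/alkane membrane. 10 mM DMSO stocks were diluted to 0.05 mM at pH 7.4 and stirred 1 h at room temperature. Donor and acceptor were quantified by UV against reference and blank. Results in 10⁻⁶ cm/s.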

[19] = Metabolic stability in mouse hepatocytes; format: ADME, cell-based, Hepatocyte
Outline: (§2)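 Time-course stability in human or mouse liver microsomes, or mouse hepatocytes, in the presence of NADPH and UDPGA. Parent compound was monitored at five time points to derive T1/2.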

[20] = target: T1, L-lactate dehydrogenase A chain; experiment: Inhibition of LDHA in human MIA PaCa-2 cells assessed as decrease in lactate production incubated for 2 hrs by lactate oxidase-coupled fluorescence based assay; format: cell-based
[21] = target: T1, L-lactate dehydrogenase A chain; experiment: Inhibition of GS[HiBiT]GS-tagged LDHA (unknown origin) expressed in HEK-293T cells measured after 1 hr by […]; format: cell-based
Outline: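 HEK293T cells were transiently transfected for 24 h with CMV-driven LDHA carrying a C-terminal GS[HiBiT]GS tag, then reseeded at 2500 cells/well in DPBS with Ca/Mg and 1 g/L glucose. […] Cells were lysed with NP40, and 11S (100 nM final) plus furimazine was added.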

[22] = Half life in human liver microsomes at 1 uM in presence of NADPH by LC-MS/MS; format: ADME, Microsome; outline: as §2
[23] = system: MIA PaCa-2; experiment: Cytotoxicity against human MIA PaCa-2 cells assessed as reduction in cell viability after 48 hrs by CellTiter-Glo assay; format: functional, cell-based; settings: MIA PaCa-2, 48 h
[24] = Half life in human liver cytoplasm; format: ADME, subcellular
[25] = In vivo inhibition of LDH in human A673 cells xenografted athymic nude CrTac:NCr-Foxn1nu mouse assessed as reduction in tumor LDH activity at 50 mg/kg, iv after 6 hrs by UV-VIS spectrometric method relative to control; format: functional
Outline: (§3)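 Female athymic nude mice carried SQ A673 flank xenografts (2 million cells) and received a single IV dose of 50 mg/kg in PBS-based vehicle. Four mice per time point were sacrificed at 1, 3, 6 and 24 h. Frozen tumor (10–50 mg) was pulverized and lysed in PBS pH 7.4 with 0.1% Triton X-100 on ice for 1 h. Cleared lysate (10–20 μg) was assayed with 10 mM pyruvate and 0.3 mM final NADH, reading NADH oxidation at 340 nm at 37 °C.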

[26] = target: T1, L-lactate dehydrogenase A chain; experiment: Inhibition of LDHA in human A673 cells assessed as decrease in lactate production incubated for 2 hrs by lactate oxidase-coupled fluorescence based assay; format: cell-based
[27] = Half life in rat liver microsomes at 1 uM in presence of NADPH by LC-MS/MS; format: ADME, Microsome
[28] = system: Mus musculus; experiment: In vivo inhibition of LDH in human A673 cells xenografted athymic nude CrTac:NCr-Foxn1nu mouse assessed as reduction in tumor LDH activity at 50 mg/kg, iv after 1 hr by NADH-based UV-VIS spectrometric method relative to control; format: functional, organism-based; outline: as §3
[29] = target: T1, L-lactate dehydrogenase A chain; experiment: Inhibition of recombinant human LDHA using sodium pyruvate as substrate preincubated for 5 mins followed by diaphorase/resazurin addition and measured after 20 mins by fluorescence based assay
[30] = Half life in mouse liver microsomes at 1 uM in presence of NADPH by LC-MS/MS; format: ADME, Microsome; outline: as §2

SMILES | inhibition [1] | half-life [2] [h] | AUClast [3] [ng·h/mL] | half-life [4] [h] | half-life [5] [h] | Activity [6] | Activity [7] | Fu [8] [%] | inhibition [9] | Cmax [10] [ng/mL] | Kd [11] [nM] | Vdss [12] [L/kg] | inhibition [13] | t1/2 [14] [h] | solubility kinetic at 6 h, 150 µM [15] [µg/mL] | IC50 [16] [nM] | INH [17] [µM] | permeability [18] | half-life [19] [h] | IC50 [20] [nM] | other results
Cc1ccc(C#Cc2cccc(-c3nn(-c4nc(C(=O)O)cs4)c(CC4CC4)c3Cc3ccc(S(N)(=O)=O)c(F)c3)c2)s1 | Active | > 2 | 16530 | > 2 | > 2.5 | Not Active | Non-Toxic | 4.4 | Active | 33800 | 0.0634 | 1.7 | inactive | > 4 | > 70 | 105 | > 10 | 9.6 10^-6 cm/s | > 2.5 | 367 | IC50 [21]: 119 nM; half-life at 1 µM [22]: > 2 h; IC50 [23]: 347 nM; half-life [24]: > 2 h; inhibition in vivo at 50 mg/kg [25]: 80%; IC50 [26]: 760 nM; half-life at 1 µM [27]: > 2 h; inhibition [28]: Active; IC50 [29]: 40 nM; half-life at 1 µM [30]: > 2 h
Cc1ccc(C#Cc2cc(-c3nn(-c4nc(C(=O)O)cs4)c(CC4CC4)c3Cc3ccc(S(N)(=O)=O)c(F)c3)ccc2F)s1 | Active | > 2 | 10570 | > 2 | > 2.5 | Not Active | Non-Toxic | 0.7 | Active | 41800 | 0.0667 | 1.79 | inactive | > 4 | > 70 | 119 | > 10 | 16 10^-6 cm/s | > 2.5 | 403 | IC50 [21]: 106 nM; half-life at 1 µM [22]: > 2 h; IC50 [23]: 257 nM; half-life [24]: > 2 h; inhibition in vivo at 50 mg/kg [25]: 60%; IC50 [26]: 873 nM; half-life at 1 µM [27]: > 2 h; inhibition [28]: Active; IC50 [29]: 57 nM; half-life at 1 µM [30]: > 2 h
